Results as given in ChEMBL document CHEMBL3621114, “Design and Synthesis of Non-Peptide, Selective Orexin Receptor 2 Agonists” (J Med Chem, 2015).
The source made the active and inactive calls. The calls are words filed in the database; no cut-off is given here.

How the values were obtained:
[1] = test system: Mus musculus; assay: Induction of wakefullness in C57BL/6J mouse assessed as EEG/EMG signals at 32 to 260 nmol, icv dosed on every other day during light phase; format: functional, organism-based
Summary of the method: (§1)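 Intracerebroventricular injection during the light phase, given at 6 h into the light phase (ZT6). Saline was the vehicle control. Sleep/wake states were scored from EEG/EMG recordings, and the read-out was cumulative time awake within 2 h after dosing. Wild-type C57BL/6J mice and OX1R/OX2R double-knockout mice were used.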

[2] = test system: Mus musculus; assay: Induction of wakefullness in OX1R/OX2R double knock out C57BL/6J mouse assessed as increase in wake time by measuring EEG/EMG signals at 260 nmol, icv dosed on every other day during light phase; format: functional, organism-based; summary of the method: as §1
[3] = target: T1, Orexin/Hypocretin receptor type 1 (Homo sapiens) (UniProt O43613); assay: Agonist activity at human OX1R expressed in CHOK1 cells by calcium mobilization assay relative to orexin-A; format: functional, cell-based; settings: CHO-K1
T1 sequence (whole entry): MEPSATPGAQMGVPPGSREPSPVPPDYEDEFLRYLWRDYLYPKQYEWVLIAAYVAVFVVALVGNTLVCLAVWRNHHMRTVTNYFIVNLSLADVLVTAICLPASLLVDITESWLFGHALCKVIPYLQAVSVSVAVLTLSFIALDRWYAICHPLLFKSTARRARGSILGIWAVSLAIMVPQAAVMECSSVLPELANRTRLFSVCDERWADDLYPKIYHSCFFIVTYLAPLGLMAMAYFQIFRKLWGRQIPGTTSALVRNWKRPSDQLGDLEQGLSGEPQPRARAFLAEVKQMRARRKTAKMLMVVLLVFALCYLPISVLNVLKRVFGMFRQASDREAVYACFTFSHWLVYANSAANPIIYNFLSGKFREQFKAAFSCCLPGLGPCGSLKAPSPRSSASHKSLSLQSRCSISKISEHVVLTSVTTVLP

[4] = target: T2, Orexin receptor type 2 (Homo sapiens) (UniProt O43614); assay: Agonist activity at human OX2R expressed in CHOK1 cells at 10 uM by calcium mobilization assay relative to orexin-A; format: functional, cell-based; settings: CHO-K1
T2 sequence (whole entry): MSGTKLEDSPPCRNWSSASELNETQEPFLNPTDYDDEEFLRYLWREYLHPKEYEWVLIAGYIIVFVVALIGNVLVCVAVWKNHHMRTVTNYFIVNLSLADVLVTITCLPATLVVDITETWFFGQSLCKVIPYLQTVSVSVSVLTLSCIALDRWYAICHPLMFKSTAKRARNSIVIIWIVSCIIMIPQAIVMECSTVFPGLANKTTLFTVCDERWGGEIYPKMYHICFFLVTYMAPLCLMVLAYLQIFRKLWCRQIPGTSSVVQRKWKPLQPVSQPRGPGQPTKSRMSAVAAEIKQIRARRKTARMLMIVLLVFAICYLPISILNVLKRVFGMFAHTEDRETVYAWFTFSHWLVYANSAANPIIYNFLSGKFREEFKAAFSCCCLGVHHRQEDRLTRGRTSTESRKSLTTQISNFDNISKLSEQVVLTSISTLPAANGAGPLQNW

[5] = target: T2, Orexin receptor type 2 (Homo sapiens); assay: Agonist activity at human OX2R expressed in CHOK1 cells at 10 uM by NFAT-response luciferase reporter gene assay relative to orexin-A; format: cell-based; settings: CHO-K1
[6] = target: T2, Orexin receptor type 2 (Homo sapiens); assay: Agonist activity at human OX2R expressed in CHOK1 cells at 10 uM by calcium mobilization assay relative to orexin-A; settings: CHO-K1
[7] = target: T3, Orexin receptor type 2 (Homo sapiens, UniProt O43614); assay: Agonist activity at human OX2R expressed in CHOK1 cells by calcium mobilization assay
T3 sequence (O43614 whole entry): T2 sequence (whole entry)

[8] = target: T4, Orexin/Hypocretin receptor type 1 (Homo sapiens, UniProt O43613); assay: Agonist activity at human OX1R expressed in CHOK1 cells by calcium mobilization assay; format: functional, cell-based, CHO-K1
T4 sequence (O43613 whole entry): T1 sequence (whole entry)

[9] = test system: CHO-K1; assay: Selectivity index, ratio of EC50 for human OX1R expressed in CHOK1 cells to EC50 for human OX2R expressed in CHOK1 cells; format: cell-based
[10] = target: T2, Orexin receptor type 2 (Homo sapiens); assay: Agonist activity at human OX2R expressed in CHOK1 cells at 1 uM by calcium mobilization assay relative to orexin-A; format: functional, cell-based; settings: CHO-K1
[11] = target: T3, Orexin receptor type 2; assay: Agonist activity at human OX2R expressed in CHOK1 cells by NFAT-response luciferase reporter gene assay; format: cell-based; settings: cho-k1
[12] = Stability in pH 8.0 buffer; format: physicochemical
[13] = target: T2, Orexin receptor type 2 (Homo sapiens); assay: Agonist activity at human OX2R expressed in CHOK1 cells at 5 uM by NFAT-response luciferase reporter gene assay relative to orexin-A; format: cell-based; settings: CHO-K1
[14] = target: T2, Orexin receptor type 2 (Homo sapiens); assay: Agonist activity at human OX2R expressed in CHOK1 cells at 5 uM by calcium mobilization assay relative to orexin-A; format: functional, cell-based; settings: CHO-K1
[15] = target: T3, Orexin receptor type 2; assay: biochemical
[16] = test system: Mus musculus; assay: Induction of wakefullness in C57BL/6J mouse assessed as increase in wake time by measuring EEG/EMG signals at 260 nmol, icv dosed on every other day during light phase; format: functional; summary of the method: as §1

COc1ccc(-c2cccc(C(=O)N(C)C)c2)cc1S(=O)(=O)Nc1cccc(NCCNC(=O)c2ccccc2N(C)C)c1 [listing 1 of 2 here]
Activity [1]: Dose-dependent effect | Activity [2]: inactive | Emax [3]: 55%

COc1ccccc1C(=O)NCCNc1cccc(NS(=O)(=O)c2cc(C(C)C)c(C)cc2OC)c1
Efficacy [4]: 22% | Efficacy [5]: 33%

COc1ccccc1C(=O)NCCNc1cccc(NS(=O)(=O)c2cc(-c3ccccc3)ccc2OC)c1
Emax [6]: 48% | EC50 [7]: > 10000 nM

COc1ccc(-c2cccc(C(=O)N(C)C)c2)cc1S(=O)(=O)Nc1cccc(NCCNC(=O)c2cccc(Cl)c2)c1
EC50 ([8]; read-out: EC50): 5720 nM | Ratio EC50 [9]: 60 | EC50 [7]: 94 nM | Emax [3]: 73%

COc1cccc(-c2ccc(OC)c(S(=O)(=O)Nc3cccc(NCCNC(=O)c4ccccc4OC)c3)c2)c1
Emax [10]: 54% | EC50 [7]: 800 nM

COc1ccc(-c2cccc(C(=O)N(C)C)c2)cc1C(=O)Nc1cccc(NCCNC(=O)c2cccc(C)c2)c1
EC50 [11]: Not Active | EC50 ([8]; cho-k1): Not Active

COc1ccc(-c2cccc(C(=O)N(C)C)c2)cc1S(=O)(=O)Nc1cccc(NCCNC(=O)c2ccccc2N(C)C)c1 [listing 2 of 2 here]
EC50 ([8]; read-out: EC50): 2750 nM | EC50 [7]: 28 nM

COc1ccc(-c2cccc(C(=O)N(C)C)c2)cc1S(=O)(=O)Nc1cccc(NCCNC(=O)c2ccccc2)c1
EC50 [7]: > 10000 nM

COc1ccccc1C(=O)NCCNc1cccc(NS(=O)(=O)c2cc(-c3cccnc3)ccc2OC)c1
Emax [6]: 88%

Cc1ccc(S(=O)(=O)n2nc(OC(=O)c3c(-c4ccccc4Cl)noc3C)cc2N)cc1
Stability [12]: Unstable | Efficacy [13]: 36% | Efficacy [14]: inactive

COc1ccccc1C(=O)N1CCC(CNS(=O)(=O)c2cc(C(C)C)c(C)cc2OC)CC1
Efficacy [4]: inactive | Efficacy [5]: 16%

COc1ccccc1C(=O)N[C@H]1CC[C@H](CNS(=O)(=O)c2cc(C(C)C)c(C)cc2OC)CC1
Efficacy [4]: inactive | Efficacy [5]: 24%

COc1ccccc1C(=O)NCCNc1cccc(NS(=O)(=O)c2cc(-c3cccc(C(=O)N(C)C)c3)ccc2OC)c1
EC50 ([8]; read-out: EC50): 5230 nM | Emax [10]: 74% | Ratio EC50 [9]: 105 | Emax [3]: 46%

COc1ccccc1C(=O)NCCNc1cccc(NS(=O)(=O)c2cc(-c3cccc(C(=O)N4CCC4)c3)ccc2OC)c1
Emax [6]: 85% | EC50 [7]: 235 nM

COc1cccc(C(=O)NCCNc2cccc(NS(=O)(=O)c3cc(-c4cccc(C(=O)N(C)C)c4)ccc3OC)c2)c1
EC50 ([8]; read-out: EC50): 9250 nM | Ratio EC50 [9]: 280 | Emax [3]: 49%

COc1ccc(-c2cccc(C(=O)N(C)C)c2)cc1S(=O)(=O)Nc1cccc(NCCNC(=O)c2cccc(C)c2)c1
Ki [15]: 770 nM | Emax [3]: 100%

COC(=O)c1cccc(-c2ccc(OC)c(S(=O)(=O)Nc3cccc(NCCNC(=O)c4ccccc4OC)c3)c2)c1
Emax [6]: 49% | EC50 [7]: > 10000 nM

COc1ccccc1C(=O)NCCNc1ccc(NS(=O)(=O)c2cc(C(C)C)c(C)cc2OC)cc1
Efficacy [4]: 12% | Efficacy [5]: 18%

COc1ccccc1C(=O)NCCNc1cc(C)ccc1NS(=O)(=O)c1cc(C(C)C)c(C)cc1OC
Efficacy [4]: inactive | Efficacy [5]: 9%

COc1ccccc1C(=O)NCCNc1cccc(NS(=O)(=O)c2cc(-c3cccc(N)c3)ccc2OC)c1
Emax [6]: 73% | EC50 [7]: > 1000 nM

COc1ccccc1C(=O)NCCNc1cccc(NS(=O)(=O)c2cc(-c3cccc(F)c3)ccc2OC)c1
Emax [6]: 47% | EC50 [7]: > 10000 nM

CNC(=O)c1cccc(-c2ccc(OC)c(S(=O)(=O)Nc3cccc(NCCNC(=O)c4ccccc4OC)c3)c2)c1
Emax [10]: 98%

COc1ccc(-c2cccc(C(=O)N(C)C)c2)cc1S(=O)(=O)Nc1cccc(NCCNC(=O)c2ccccc2N(C)C)c1.Cl
Time [16]: 53 min

COc1ccc(-c2cccc(C(=O)N(C)C)c2)cc1S(=O)(=O)Nc1cccc(NCCNC(=O)c2ccccc2Cl)c1
EC50 ([8]; read-out: EC50): 6130 nM | Ratio EC50 [9]: 198 | Emax [3]: 50%
